Measured values from ChEMBL document CHEMBL4765320, “Identification and optimization of piperine analogues as neuroprotective agents for the treatment of Parkinson's disease via the activation of Nrf2/keap1 pathway” (Eur J Med Chem, 2020).
Calls of active or inactive are those of the source. The calls are words filed in the database; no cut-off is given here.

Assays:
PC-12 [1] = test: Inhibition of H2O2-induced reactive oxygen species production in rat PC-12 cells assessed as ROS accumulation at 100 uM measured after pretreated for 24 hrs followed by H2O2 challenge and measured after 24 hrs by DCFH-DA probe based flow cytometry; assay type: functional, cell-based
Summary of the method: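 PC12 cells seeded 1 × 10⁴/well, pretreated 24 h with 12.5–100 µM compound, then 300 µM H2O2 for 24 h. Rinsed, loaded with DCFH-DA (1:1000 in serum-free medium) 15 min at room temperature in the dark, washed; fluorescence read by microscopy, plate reader ([…]) and flow cytometry; three independent experiments.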

PC-12 [2] = test: Inhibition of H202-induced apoptosis in rat PC-12 cells assessed as early apoptotic cells at 25 uM after 24 hrs by Annexin-V-FITC/PI-staining based flow cytometric analysis (reference value: 15.16%); assay type: functional; parameters: scale not given: the % may be the effect or the level left
Summary of the method: (§1)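 PC12 cells seeded 2 × 10⁵/well for 24 h, pretreated 24 h with 12.5, 25, 50 or 100 µM compound, then given fresh medium containing 650 µM H2O2. Harvested cells washed in binding buffer, stained 5 min with Annexin V-FITC/PI, analysed by flow cytometry.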

Mus musculus [3] = test: Neuroprotective activity in lesioned C57BL/6 mouse model of Parkinson's disease assessed as increase in time spent on rotarod at 100 mg/kg, po administered for 2 week before MPTP stimulation by rotarod test; assay type: functional; details: time 2 weeks
Summary of the method: (§2)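 Male 10-week-old C57BL/6 mice (20–23 g), n = 6/group. Prophylactic: oral compound (50 or 100 mg/kg in saline) 2 weeks, then MPTP-HCl 25 mg/kg i.p. in week 3. Therapeutic: MPTP-HCl 25 mg/kg i.p. 1 week, then oral 100 mg/kg 2 weeks. Saline vehicle. Pole/rotarod training last 3 days; TH immunohistochemistry on SNpc and striatum.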

[4] = target: T1, Nuclear factor erythroid 2-related factor 2 (Rattus norvegicus) (UniProt O54968); test: Induction of Nrf2 nuclear translocation in rat PC-12 cells assessed as Nrf2 accumulation in nucleus at 25 uM by Western blot analysis; assay type: cell-based; details: filed as activator, time 4-8 hrs, TDE = time-dependent effect
T1 sequence (whole entry): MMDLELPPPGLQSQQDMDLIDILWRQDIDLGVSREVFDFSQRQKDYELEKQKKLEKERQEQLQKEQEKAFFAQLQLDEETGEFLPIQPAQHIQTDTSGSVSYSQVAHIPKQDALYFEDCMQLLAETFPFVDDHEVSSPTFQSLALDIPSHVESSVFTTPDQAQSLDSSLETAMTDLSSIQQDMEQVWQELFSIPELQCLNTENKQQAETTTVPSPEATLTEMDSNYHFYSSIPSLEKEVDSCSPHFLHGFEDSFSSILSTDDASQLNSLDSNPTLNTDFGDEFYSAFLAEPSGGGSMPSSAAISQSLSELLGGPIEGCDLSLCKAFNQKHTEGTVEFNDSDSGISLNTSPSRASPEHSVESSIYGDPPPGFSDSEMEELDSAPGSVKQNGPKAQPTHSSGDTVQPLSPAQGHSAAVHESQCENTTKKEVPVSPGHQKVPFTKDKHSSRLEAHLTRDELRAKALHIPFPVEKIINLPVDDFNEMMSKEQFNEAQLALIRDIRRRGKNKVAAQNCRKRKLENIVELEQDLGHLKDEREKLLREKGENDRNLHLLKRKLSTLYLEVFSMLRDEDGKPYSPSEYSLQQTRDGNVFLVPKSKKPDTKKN
Summary of the method: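 PC12 cells incubated with 25 µM compound for 4, 6 and 8 h; nuclear and cytoplasmic fractions prepared with an extraction kit; nuclear, cytosolic and total Nrf2 assessed by SDS-PAGE/PVDF Western blot. Three independent experiments.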

[5] = target: T1, Nuclear factor erythroid 2-related factor 2 (Rattus norvegicus); test: Induction of Nrf2 nuclear translocation in rat PC-12 cells assessed as Nrf2 accumulation in nucleus at 25 uM measured after 4 to 8 hrs by immunofluorescence analysis; assay type: cell-based; details: filed as activator, time 4-8 hrs
Summary of the method: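 PC12 cells exposed to 25 µM compound for 0, 4, 6 and 8 h; fixed in cold methanol (−20 °C, 20 min), anti-Nrf2 overnight, Dylight 594 secondary (1:500, 1 h), DAPI nuclear counterstain; imaged by fluorescence microscopy.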

Mus musculus [6] = test: Neuroprotective activity against lesioned C57BL/6 mouse model of Parkinson's disease assessed as upregulation of Nrf2 in SNpc and striatum area at 100 mg/kg , po administered for 2 week before MPTP stimulation by Immuno histochemistry assays; assay type: functional, organism-based; details: Brain, time 2.0 weeks
Summary of the method: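 Prophylactic regimen in male C57BL/6 mice (n = 6): oral compound 100 mg/kg in saline 2 weeks, then MPTP-HCl 25 mg/kg i.p. in week 3. Nrf2 immunohistochemistry in striatum and SNpc, quantified as Nrf2-immunopositive density relative to total area; mean ± SD.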

PC-12 [7] = test: Neuroprotective activity against H2O2-induced cytotoxicity in rat PC-12 cells assessed as cell viability at 100 uM pretreated for 24 hrs followed by H2O2 challenge and measured after 24 hrs by MTT assay (reference value: 52.81 +/- 6%); assay type: functional, cell-based; details: time 48.0 hrs
Mus musculus [8] = test: Neuroprotective activity in lesioned C57BL/6 mouse model of Parkinson's disease assessed as assessed as reduction in climbing down time at 100 mg/kg, po administered for 2 week after MPTP stimulation by pole test; assay type: functional; details: C57BL/6, po, 336 h, read-out: INH, time 2 weeks; summary of the method: as §2
Mus musculus [9] = test: Neuroprotective activity in lesioned C57BL/6 mouse model of Parkinson's disease assessed as increase in time spent on rotarod at 50 mg/kg, po administered for 2 week before MPTP stimulation by rotarod test; assay type: functional; details: time 2 weeks; summary of the method: as §2
PC-12 [10] = test: Neuroprotective activity against H202-induced cell damage in rat PC-12 cells assessed as decrease in LDH content incubated at 12.5 to 25 uM for 24 hrs by Lactate dehydrogenase assay; assay type: functional, cell-based; details: dose 12.5-25 µM
Summary of the method: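 PC12 cells seeded 1 × 10⁴/well for 24 h, pretreated with compound at several concentrations (12.5–100 µM range), then challenged with H2O2; LDH released into medium quantified as membrane-damage marker. Mean ± SD, three independent experiments.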

PC-12 [11] = test: Inhibition of H2O2-induced mitochondrial membrane potential loss in rat PC-12 cells pretreated for 24 hrs followed by H2O2 challenge and measured after 24 hrs by JC-1 staining based fluorescence microplate reader assay; details: dose 12.5-50 µM, time 48.0 hrs
PC-12 [12] = test: Inhibition of H202-induced apoptosis in rat PC-12 cells assessed as early apoptotic cells at 100 uM after 24 hrs by Annexin-V-FITC/PI-staining based flow cytometric analysis (reference value: 15.16%); assay type: functional; parameters: scale not given: the % may be the effect or the level left; summary of the method: as §1
PC-12 [13] = test: Inhibition of H202-induced apoptosis in rat PC-12 cells assessed as late apoptotic cells at 12.5 uM after 24 hrs by Annexin-V-FITC/PI-staining based flow cytometric analysis (reference value: 32.5%); assay type: functional; parameters: scale not given: the % may be the effect or the level left; summary of the method: as §1
Mus musculus [14] = test: Neuroprotective activity in lesioned C57BL/6 mouse model of Parkinson's disease assessed as assessed as reduction in climbing down time at 50 mg/kg, po administered for 2 week before MPTP stimulation by pole test; assay type: functional; details: C57BL/6, po, 336 h, time 2 weeks; summary of the method: as §2

**Q.** Which Activity (PC-12 [1]) does the source give for `COc1ccccc1/C=C/C=C/C(=O)N1CCCCC1` here?
**A.** Its Activity is “inactive”.

**Q.** And the Activity (PC-12 [2])?
**A.** Its Activity is 12.72%.

**Q.** What about the Time (Mus musculus [3]) of the same compound?
**A.** The Time was 226.2 s.

**Q.** What about the Activity [4] of the same compound?
**A.** The Activity was “Tde”.

**Q.** And the Activity [5]?
**A.** Its Activity is “Active”.

**Q.** What about the Activity (Mus musculus [6]) of the same compound?
**A.** The Activity was “Active”.

**Q.** What about the Activity (PC-12 [7]) of the same compound?
**A.** Its Activity is “Active”.

**Q.** And the inhibition in vivo at 100 mg/kg (Mus musculus [8])?
**A.** The inhibition in vivo at 100 mg/kg was 20.6%.

**Q.** And the Time (Mus musculus [9])?
**A.** The Time was 253.7 s.

**Q.** And the Activity (PC-12 [10])?
**A.** The Activity was “Active”.

**Q.** And the inhibition (PC-12 [11])?
**A.** Its inhibition is “Dose-dependent effect”.

**Q.** What about the Activity (PC-12 [12]) of the same compound?
**A.** The Activity was 12.11%.

**Q.** What about the Activity (PC-12 [13]) of the same compound?
**A.** Its Activity is 26.08%.

**Q.** What about the inhibition in vivo at 50 mg/kg (Mus musculus [14]) of the same compound?
**A.** The inhibition in vivo at 50 mg/kg was 38.1%.
